In ChEMBL document CHEMBL4219124, “Alleviating CYP and hERG liabilities by structure optimization of dihydrofuran-fused tricyclic benzo[d]imidazole series - Potent, selective and orally efficacious microsomal prostaglandin E synthase-1 (mPGES-1) inhibitors: Part-2” (Bioorg Med Chem Lett, 2018):

What was measured:
[1] = Metabolic stability in human liver microsomes assessed as parent compound remaining at 1 uM after 60 mins in presence of NADPH by LC-MS/MS analysis; type: ADME, microsome; details: read-out: Stability
Procedure, shortened: (§1)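 Compound incubated 60 min at 37 °C with human, rat or guinea pig liver microsomes; percent parent remaining, triplicates.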

[2] = target: T1, Prostacyclin synthase (Homo sapiens) (UniProt Q16647); assay: Inhibition of recombinant human PGIS expressed in CHO cells at 10 uM relative to control; type: cell-based
T1 sequence (whole entry): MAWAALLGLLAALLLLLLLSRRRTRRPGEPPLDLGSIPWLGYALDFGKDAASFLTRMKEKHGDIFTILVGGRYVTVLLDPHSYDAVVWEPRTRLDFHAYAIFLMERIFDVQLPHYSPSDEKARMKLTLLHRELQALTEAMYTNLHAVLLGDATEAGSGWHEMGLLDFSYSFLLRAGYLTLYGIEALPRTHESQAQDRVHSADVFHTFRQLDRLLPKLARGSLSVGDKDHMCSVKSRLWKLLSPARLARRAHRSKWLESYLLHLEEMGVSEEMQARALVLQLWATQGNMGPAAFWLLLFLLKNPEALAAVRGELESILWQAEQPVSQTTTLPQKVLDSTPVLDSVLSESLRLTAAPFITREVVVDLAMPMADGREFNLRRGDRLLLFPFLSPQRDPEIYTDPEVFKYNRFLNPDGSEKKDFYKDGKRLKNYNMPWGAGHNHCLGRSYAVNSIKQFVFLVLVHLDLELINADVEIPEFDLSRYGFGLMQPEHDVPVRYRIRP

[3] = target: T2, Prostaglandin E synthase 3 (Homo sapiens) (UniProt Q15185); assay: Inhibition of cPGES in human U937 cells assessed as decrease in PGE2 production at 10 uM using arachidonic acid as substrate relative to control; type: cell-based
T2 sequence (whole entry): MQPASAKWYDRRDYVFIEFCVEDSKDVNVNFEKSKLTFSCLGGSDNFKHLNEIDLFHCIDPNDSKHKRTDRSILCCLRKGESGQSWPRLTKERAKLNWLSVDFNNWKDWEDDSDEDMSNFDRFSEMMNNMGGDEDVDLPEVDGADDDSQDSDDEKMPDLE
Procedure, shortened: (§2)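 Selectivity panel against other prostanoid-pathway enzymes. % inhibition values are means of at least two experiments, each in duplicate.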

Prostaglandin E synthase [4] = target: T3, Prostaglandin E synthase (Homo sapiens, UniProt O14684); assay: Inhibition of recombinant human mPGES1 expressed in CHO cells assessed as reduction in PGE2 production using PGH2 as substrate incubated for 10 mins followed by substrate addition measured for 1 min; type: cell-based
T3 sequence (O14684 whole entry): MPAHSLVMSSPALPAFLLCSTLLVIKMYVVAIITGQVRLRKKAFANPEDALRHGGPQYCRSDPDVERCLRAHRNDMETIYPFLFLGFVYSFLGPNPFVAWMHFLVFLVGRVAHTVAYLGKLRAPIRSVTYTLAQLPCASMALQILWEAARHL

Prostaglandin E synthase [5] = target: T3, Prostaglandin E synthase; assay: Inhibition of mPGES1 in human whole blood assessed as reduction in LPS-induced PGE2 production measured after 20 to 24 hrs
[6] = Metabolic stability in guinea pig liver microsomes assessed as parent compound remaining at 1 uM after 60 mins in presence of NADPH by LC-MS/MS analysis; type: ADME, Cavia porcellus, microsome; details: read-out: Stability; procedure, shortened: as §1
CYP3A4 = CYP3A4 (Homo sapiens, UniProt P08684); assay: Inhibition of CYP3A4 in human liver microsomes at 10 uM after 20 mins in presence of NADPH by LC-MS/MS analysis; type: ADME
CYP3A4, sequence (P08684 whole entry, canonical isoform): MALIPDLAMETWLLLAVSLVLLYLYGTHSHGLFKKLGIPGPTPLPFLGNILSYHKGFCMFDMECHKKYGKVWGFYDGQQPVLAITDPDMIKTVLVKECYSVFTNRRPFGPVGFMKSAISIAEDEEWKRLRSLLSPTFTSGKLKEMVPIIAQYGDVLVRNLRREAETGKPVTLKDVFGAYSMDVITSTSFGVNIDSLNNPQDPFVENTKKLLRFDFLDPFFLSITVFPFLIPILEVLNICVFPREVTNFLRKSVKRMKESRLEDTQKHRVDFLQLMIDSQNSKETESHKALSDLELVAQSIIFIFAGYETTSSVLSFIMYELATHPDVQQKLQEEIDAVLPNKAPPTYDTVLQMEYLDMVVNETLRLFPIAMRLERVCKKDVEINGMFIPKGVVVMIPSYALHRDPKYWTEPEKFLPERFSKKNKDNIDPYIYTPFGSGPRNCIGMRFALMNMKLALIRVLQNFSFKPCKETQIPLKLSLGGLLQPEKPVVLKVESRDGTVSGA
Procedure, shortened: (§3)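 Percent inhibition of each CYP isoform by test compound at 10 µM, compared with a no-inhibitor control. Run in triplicate.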

CYP2C9 = CYP2C9 (Homo sapiens, UniProt P11712); assay: Inhibition of CYP2C9 in human liver microsomes at 10 uM after 20 mins in presence of NADPH by LC-MS/MS analysis; type: ADME; procedure, shortened: as §3
CYP2C9, sequence (P11712 whole entry): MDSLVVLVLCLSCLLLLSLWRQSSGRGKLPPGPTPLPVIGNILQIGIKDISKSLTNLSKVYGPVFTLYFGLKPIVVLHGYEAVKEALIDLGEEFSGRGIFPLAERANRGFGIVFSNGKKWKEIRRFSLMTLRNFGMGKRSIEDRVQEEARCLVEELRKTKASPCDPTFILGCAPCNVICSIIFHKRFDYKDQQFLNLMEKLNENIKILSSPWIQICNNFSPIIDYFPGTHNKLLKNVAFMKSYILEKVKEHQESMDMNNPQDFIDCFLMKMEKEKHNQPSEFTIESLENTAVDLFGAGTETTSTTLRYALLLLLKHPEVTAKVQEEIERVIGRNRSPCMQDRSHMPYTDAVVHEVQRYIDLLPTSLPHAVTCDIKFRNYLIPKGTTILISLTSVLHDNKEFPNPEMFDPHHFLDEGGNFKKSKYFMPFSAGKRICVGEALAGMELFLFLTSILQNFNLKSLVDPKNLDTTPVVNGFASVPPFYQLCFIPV

CYP2C19 = CYP2C19 (Homo sapiens, UniProt P33261); assay: Inhibition of CYP2C19 in human liver microsomes at 10 uM after 40 mins in presence of NADPH by LC-MS/MS analysis; type: ADME; procedure, shortened: as §3
CYP2C19, sequence (P33261 whole entry): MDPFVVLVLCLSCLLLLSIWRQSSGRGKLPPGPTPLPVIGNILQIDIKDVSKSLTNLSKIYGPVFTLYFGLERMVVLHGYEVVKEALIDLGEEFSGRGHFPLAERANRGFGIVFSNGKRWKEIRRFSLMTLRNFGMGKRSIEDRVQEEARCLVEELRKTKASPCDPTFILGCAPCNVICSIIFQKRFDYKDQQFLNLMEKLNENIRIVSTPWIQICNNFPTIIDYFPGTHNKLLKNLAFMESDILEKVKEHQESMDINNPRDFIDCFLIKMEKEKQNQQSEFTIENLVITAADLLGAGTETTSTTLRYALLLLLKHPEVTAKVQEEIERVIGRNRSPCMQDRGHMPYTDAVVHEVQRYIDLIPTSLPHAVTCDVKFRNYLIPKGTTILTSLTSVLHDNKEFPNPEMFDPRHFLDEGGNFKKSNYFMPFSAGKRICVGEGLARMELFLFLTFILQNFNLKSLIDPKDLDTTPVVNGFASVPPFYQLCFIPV

[7] = Protein binding in human plasma at 10 uM after 5 hrs by equilibrium dialysis based LC-MS/MS analysis; type: ADME, cell-free; details: read-out: PPB (converted)
Procedure, shortened: (§4)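 Equilibrium dialysis at 10 μM compound; result expressed as percent bound.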

[8] = Protein binding in guinea pig plasma at 10 uM after 5 hrs by equilibrium dialysis based LC-MS/MS analysis; type: ADME, cell-free, Cavia porcellus; details: read-out: PPB (converted); procedure, shortened: as §4
hERG (KCNH2) = hERG (KCNH2) (Homo sapiens, UniProt Q12809); assay: Inhibition of human ERG at 10 uM by patch clamp assay relative to control
hERG (KCNH2), sequence (Q12809 whole entry): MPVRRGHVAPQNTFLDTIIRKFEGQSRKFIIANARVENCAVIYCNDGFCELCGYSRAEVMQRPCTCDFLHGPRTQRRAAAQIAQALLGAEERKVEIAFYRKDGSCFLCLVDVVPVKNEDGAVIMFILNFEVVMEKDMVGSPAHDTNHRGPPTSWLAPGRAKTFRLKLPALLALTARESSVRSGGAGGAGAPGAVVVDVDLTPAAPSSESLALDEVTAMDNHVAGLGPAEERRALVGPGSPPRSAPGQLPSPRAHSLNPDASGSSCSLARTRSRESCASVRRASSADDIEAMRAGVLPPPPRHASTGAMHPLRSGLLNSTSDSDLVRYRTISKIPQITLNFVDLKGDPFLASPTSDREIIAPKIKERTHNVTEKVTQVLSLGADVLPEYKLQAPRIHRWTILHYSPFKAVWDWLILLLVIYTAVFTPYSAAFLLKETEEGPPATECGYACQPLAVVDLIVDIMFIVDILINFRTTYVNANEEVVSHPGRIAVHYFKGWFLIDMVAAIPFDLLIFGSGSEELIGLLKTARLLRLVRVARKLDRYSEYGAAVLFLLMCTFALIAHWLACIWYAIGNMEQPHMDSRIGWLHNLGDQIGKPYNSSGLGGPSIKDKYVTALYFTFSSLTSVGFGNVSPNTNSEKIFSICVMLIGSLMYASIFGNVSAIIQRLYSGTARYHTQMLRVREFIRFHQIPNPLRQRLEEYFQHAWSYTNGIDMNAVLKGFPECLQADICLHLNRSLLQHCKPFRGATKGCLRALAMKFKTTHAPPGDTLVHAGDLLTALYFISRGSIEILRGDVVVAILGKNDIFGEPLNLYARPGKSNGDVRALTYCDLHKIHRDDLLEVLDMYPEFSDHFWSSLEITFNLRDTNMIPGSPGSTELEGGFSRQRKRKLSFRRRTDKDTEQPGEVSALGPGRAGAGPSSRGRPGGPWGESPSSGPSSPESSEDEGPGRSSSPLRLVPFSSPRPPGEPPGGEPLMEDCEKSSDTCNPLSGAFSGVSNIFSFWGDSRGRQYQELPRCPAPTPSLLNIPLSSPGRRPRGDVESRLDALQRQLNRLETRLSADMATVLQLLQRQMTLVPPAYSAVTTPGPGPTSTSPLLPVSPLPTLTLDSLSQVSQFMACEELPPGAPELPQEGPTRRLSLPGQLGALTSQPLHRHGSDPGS
Procedure, shortened: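 hERG current measured by patch clamp with test compound at 10 µM; result given as % inhibition.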

[9] = Inhibition of human U937 cells-derived COX1 assessed as decrease in PGE2 production at 10 uM using arachidonic acid as substrate preincubated for 15 mins prior to substrate addition for 5 mins relative to control; details: COX1 derived from U937 cells, probe arachidonic acid; procedure, shortened: as §2
[10] = Inhibition of recombinant human COX2 assessed as decrease in PGE2 production at 10 uM using arachidonic acid as substrate preincubated for 15 mins prior to substrate addition for 5 mins relative to control; details: recombinant COX2, probe arachidonic acid
[11] = target: Prostaglandin E synthase 2 (Homo sapiens) (UniProt Q9H7Z7); assay: Inhibition of mPGES2 in A23187-stimulated human THP1 cells assessed as decrease in PGE2 production at 10 uM using arachidonic acid as substrate relative to control; procedure, shortened: as §2
Prostaglandin E synthase 2 (Homo sapiens), sequence (Q9H7Z7 whole entry): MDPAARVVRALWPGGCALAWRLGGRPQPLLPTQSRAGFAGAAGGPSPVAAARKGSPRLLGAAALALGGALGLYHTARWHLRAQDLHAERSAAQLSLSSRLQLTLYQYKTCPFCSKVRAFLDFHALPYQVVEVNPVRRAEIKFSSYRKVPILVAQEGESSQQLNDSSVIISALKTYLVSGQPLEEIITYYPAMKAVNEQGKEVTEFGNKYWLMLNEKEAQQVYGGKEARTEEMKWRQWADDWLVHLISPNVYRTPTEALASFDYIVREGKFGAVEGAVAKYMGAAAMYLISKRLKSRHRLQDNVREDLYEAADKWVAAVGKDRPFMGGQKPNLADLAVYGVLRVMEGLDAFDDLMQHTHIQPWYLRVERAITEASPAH

[12] = Inhibition of guinea pig mPGES1 expressed in CHO cells assessed as reduction in PGE2 production using PGH2 as substrate incubated for 10 mins followed by substrate addition measured for 1 min; parameters: species or system Cavia porcellus
Procedure, shortened: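 Guinea pig mPGES-1 enzyme assay, run the same way as the human enzyme assay. IC50 for inhibition of PGE2 formation, read from curves built on at least two experiments, each in duplicate.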

CHO = assay: Inhibition of rat mPGES1 expressed in CHO cells assessed as reduction in PGE2 production at 10 uM using PGH2 as substrate incubated for 10 mins followed by substrate addition measured for 1 min relative to control; type: cell-based
Procedure, shortened: (§5)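 Rodent enzyme protocol run as for the human and guinea pig mPGES-1 enzyme assays; single-concentration percent inhibition.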

[13] = target: T4, Prostaglandin E synthase (Mus musculus) (UniProt Q9JM51); assay: Inhibition of mouse mPGES1 expressed in CHO cells assessed as reduction in PGE2 production at 10 uM using PGH2 as substrate incubated for 10 mins followed by substrate addition measured for 1 min relative to control; procedure, shortened: as §5
T4 sequence (whole entry): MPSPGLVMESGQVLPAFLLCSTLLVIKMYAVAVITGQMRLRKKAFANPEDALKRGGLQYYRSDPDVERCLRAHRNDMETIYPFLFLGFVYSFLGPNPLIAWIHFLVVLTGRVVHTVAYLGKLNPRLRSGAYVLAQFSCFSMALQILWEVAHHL

Row | SMILES | remaining at 1 h, 1 µM [1] | inhibition [2] | inhibition [3] | IC50 (Prostaglandin E synthase [4]) | IC50 (Prostaglandin E synthase [5]) | remaining at 1 h, 1 µM [6] | inhibition at 20 min, 10 µM (CYP3A4) | inhibition at 20 min, 10 µM (CYP2C9) | inhibition at 40 min, 10 µM (CYP2C19) | fraction unbound at 5 h, 10 µM [7] | fraction unbound at 5 h, 10 µM [8] | inhibition at 5 min, 10 µM [9] | inhibition at 5 min, 10 µM [10] | inhibition [11] | IC50 [12] | inhibition [13] | inhibition at 10 µM (hERG (KCNH2)) | inhibition (CHO)
1 | Cc1cccc(Cl)c1Nc1nc2cc(C(=O)Nc3cc(C(F)F)ccc3F)c3c(c2[nH]1)CC(C)(C)O3 | 83% | 20.1% | 11% | 10 nM | 162 nM | 60% | 16% | 28% | 14% | 0.0008 | 0.0158 | 38.2% | 43.2% | 3.8% | 46 nM | 2.5% | 11.8% | 0.7%
2 | Cn1c(Nc2c(F)cccc2Cl)nc2cc(C(=O)Nc3cccc(C(F)(F)F)c3)c3c(c21)CC(C)(C)O3 | 98% | 3.9% | 24% | 5.7 nM | 405 nM | 51% | 8% | 19% | 36% | 0.0029 | 0.0028 | 19.7% | 6.5% | 7.9% | 4.3 nM | 5.2% | 26.5% | 3.4%
3 | CC1(C)Cc2c(c(C(=O)Nc3ccc(F)c(C(F)(F)F)c3)cc3nc(Nc4c(F)cccc4Cl)[nH]c23)O1 | 100% | 2.5% | 0% | 5 nM | 208 nM | 100% | 46% | 48% | 55% | 0.0054 | 0.0136 | 8.27% | 23.1% | 11.6% | 24 nM | 22.1% | 3.8% | 10.5%
4 | CC1(C)Cc2c(c(C(=O)Nc3ccc(C(F)(F)F)cn3)cc3nc(Nc4c(Cl)cccc4Cl)[nH]c23)O1 | 91% | 4.3% | 0% | 8.4 nM | 261 nM | 71% | 40% | 56% | 15% | 0.0004 | 0.0016 | 7.8% | 35.9% | 7.8% | 12 nM | 10.9% | 5.4% | 7.1%

Now those with a lower IC50 (Prostaglandin E synthase [4]), led by results:

Row | remaining at 1 h, 1 µM [1] | inhibition [2] | inhibition [3] | IC50 (Prostaglandin E synthase [4]) | IC50 (Prostaglandin E synthase [5]) | remaining at 1 h, 1 µM [6] | inhibition at 20 min, 10 µM (CYP3A4) | inhibition at 20 min, 10 µM (CYP2C9) | inhibition at 40 min, 10 µM (CYP2C19) | fraction unbound at 5 h, 10 µM [7] | fraction unbound at 5 h, 10 µM [8] | inhibition at 5 min, 10 µM [9] | inhibition at 5 min, 10 µM [10] | inhibition [11] | IC50 [12] | inhibition [13] | SMILES | inhibition at 10 µM (hERG (KCNH2)) | inhibition (CHO)
5 | 100% | 7.5% | 21.1% | 3.3 nM | 222 nM | 46% | -4% | 15% | 16% | 0.0003 | 0.0004 | 14.6% | 31% | 23.5% | 19 nM | 8.2% | Cc1cccc(Cl)c1Nc1nc2cc(C(=O)Nc3cc(C(F)(F)F)ccc3F)c3c(c2[nH]1)CC(C)(C)O3 | 12.3% | 0%
6 | 89% | 5.6% | 4.2% | 3 nM | 256 nM | 79% | 2% | 35% | 33% | 0.0004 | 0.0035 | 14.7% | 28.7% | 13.5% | 14 nM | 14.4% | CC1(C)Cc2c(c(C(=O)Nc3cc(C(F)(F)F)ccc3F)cc3nc(Nc4c(F)cccc4Cl)[nH]c23)O1 | 5.8% | 11.7%
